Test results from the RNAGym collection of RNA variant scans (doi:10.1126/science.aae0568).
Fewer inactive variants are shown than the library holds.

B1: tRNA (parent)
chain: GUUCCGUUGGCGUAAUGGUAACGCGUCUCCCUCCUAAGGAGAAGACUGCGGGUUCGAGUCCCGUACGGAACG

Variants of: B1
Assay: yeast fitness relative to wild type (ratio to wild type); higher = fitter; tRNA-Arg(CCU), competitive growth, 37 C, YPD
Outline: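 Gene amplicons from the start population and from each of six end populations were read by 100-nucleotide paired-end sequencing. Those end populations came from pooled Saccharomyces cerevisiae strains carrying tRNA-Arg(CCU) gene variants at the native locus, competed in YPD at 37°C for 24 hours. Fitness relative to wild type was worked out from changes in genotype frequencies. Genotypes needed ≥ 100 starting reads, and estimates < 0.5 were set to 0.5.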
For GUUCCGUUGGCGUAAUGGUUACGUGUCUGCCUCCUAAGGAGAAGACUGGGGGUUCGAGUCCCCUACGGAACG [A20U C24U C29G C49G G63C], the yeast fitness was ≤ 0.5.
With GUUCCGUUGGCGUAAUGGUAACGCGUCUCCCUCCUAAGGAGAAGACUGCGGGUCCGAGUCCCGUACGGUACG [U54C A69U] the yeast fitness was 0.986.
With GUUCCGUUGGCGCAAUGGUAACGCGUCUCCCUCCUAAGGAGAAGACUGCGGGUUCGAGUCACGUACAGAACG [U13C C61A G67A] the yeast fitness was ≤ 0.5.
GUUCCGUUGGCAUAAUGGUAACGCAUCUCCCUCCUAAGGAGAAGACUGCGGGUUCGAGUCCCGUACAGAACG [G12A G25A G67A] showed a yeast fitness of 0.625.
Variant GUUCCGUUGGCGUAAUGGUAAUGCGUCUCCCUGCUAAGGAGAAGACUGCGGGUUCGAGUUCGGUACGGAACG [C22U C33G C60U C62G] has a yeast fitness of 0.594.
In the case of GUUCUGUUGGCGUAAUGGUAACGCGUCUCCCACCUAAGGAGAAGACUGCAGGUUCGAGUCCCGUACGGAACG [C5U U32A G50A], the yeast fitness is reported as 0.581.
In the case of GUUCAGUUGGCGUAAUGGUAACGCGUCUCCCUCCUAAGGAGAAGACUGCGGGUUCGAGUCCCGUAAGGAACG [C5A C66A], the yeast fitness is reported as 0.679.
For GUUCCGUUGGUGUAAUGGUAACGCGGCCCCCUCCUAAGGAGAAGACUGCGGGUUCAAGUCCCGUACGGAACG [C11U U26G U28C G56A], the yeast fitness was ≤ 0.5.
For GUUCCGUUGGCGUAAUGGUAACGCGUCUCCGUCCUACGGAGAAGACUGCGGGUUCGUGUCCCGUACGGAACG [C31G A37C A57U], the yeast fitness was ≤ 0.5.
With GUUCCGUUGGCGUAAUGGUAACGCGUCUCCCUCCUAAGCAGAAGACUGCGGGUUCGCGUCCCGUACGGAACG [G39C A57C] the yeast fitness was ≤ 0.5.
In the case of GUUCCGUAGGCGUAAUGGUAACGAGUCUCUCUCCUAAGGAGAAGACUCCGGGUUCGAGUCCCGUACGGAACG [U8A C24A C30U G48C], the yeast fitness is reported as ≤ 0.5.
In the case of GUUCCGUUGGCGUAAUGGUAACGCGUGUCCCUCCUAAGGAGACGACUGCGGGUUCCAGUCCCGUACGGAACG [C27G A43C G56C], the yeast fitness is reported as ≤ 0.5.
Work on GUUCCGUUGGCGUAAUGGUAACGCGACUCCCUCCUAAGGAGAUGACUGCGGGUUCGAGUCCCGUACGGAUCG [U26A A43U A70U] yielded a yeast fitness of 0.838.
GUUCCGUUGGCGUAAUGGUAACGCGUCUUCAUCCUAAGGAGAAGACUGCGGGUUUGCGUCCCGUACGGAACG [C29U C31A C55U A57C] gave a yeast fitness of 0.62.
Work on GUUCCGUUGGCGUAAUGGUAACGCGUCUGGCUCCUAAGGAGAAGACUGCGGGUUCGAGUCCCGUACGGAACG [C29G C30G] yielded a yeast fitness of 0.814.
With GUUCUGUUGACGUAAUGGUAACGCGUCUCCCUCCUAAGGAGAAGACUGCGGGUCCGGGUCCCGUACGGAACG [C5U G10A U54C A57G] the yeast fitness was ≤ 0.5.
With GUUCCGUUGGCGUAAUGGUAACACGUCUCUCUCCUAAGGAGAAGACUGCGGGUUAGAGUCCCGUACGGAACG [G23A C30U C55A] the yeast fitness was 0.573.
GUUCGGCAGGCGUAAUGGUAACGCGUCUCCCUCCUAAGGAGAAGACUGCGGGUUCGAGUCCCGUACGGAACG [C5G U7C U8A] showed a yeast fitness of 0.56.
GUUCCGUUGGCGUAAUGGUAACGCGUCUCCCUCCUAAGGAAAAGACUGGGGGUUCGAGUCCCGUACGGAACG [G41A C49G] showed a yeast fitness of 0.655.
In the case of GUUCCGUCGGCGUAAUGGUAACGCGUCUCCCUCCUAAGGAGAAGACUGCGGGUUCGAAUCCCGUACGGAACG [U8C G58A], the yeast fitness is reported as 1.02.
In the case of GUUGCGUUGGCGUAAUGGUAACGCGUCUCCCUCCUAAGAAGAAGACUGCGGGAUCGAGUCCCGUACGGAACG [C4G G39A U53A], the yeast fitness is reported as ≤ 0.5.
GAUCCGUUGGCGUAAUGGUAACGCGUCUCCCUCCUAAGGAGAAGACUGCGGGUACGAGUCCCGUACGGAACG [U2A U54A] showed a yeast fitness of 0.613.
With GUUCCGUUGGCGUAAUGGUAACGCGUCUCCCUCUUAAGGAGAACACUGCGGGCUCGAGUCCCGUACGGAACG [C34U G44C U53C] the yeast fitness was ≤ 0.5.
In the case of GUUCCGUUAGGGUAAUGGUAACGGGUCUCCCGCCUAAGGAGAAGACUGCGGCUUCGAGUCCCGUACGGAACG [G9A C11G C24G U32G G52C], the yeast fitness is reported as ≤ 0.5.
Variant GUUCCGUUGGCGCAAUGGUAACGCCUCUCCCUCCUAAGGCGAAGACUGCGGGUUCGAGUCCCGUACGGAACG [U13C G25C A40C] has a yeast fitness of 0.667.
With GUUUUGUUGGCGUAAUGGUAACGCGUCUCCCUCCUAUGGAGAAGAUUGCGGGUUCGAGUCUCGUAUGGAACG [C4U C5U A37U C46U C61U C66U] the yeast fitness was ≤ 0.5.
For GUUCCGUUGGCGUAACGGUAUCGCGUCUCCCUCCUAAGGAGAUGACUGCGGGUUCGAGUCACGUACGGAACG [U16C A21U A43U C61A], the yeast fitness was ≤ 0.5.
GUUCCGUCGGCGUAAUGGUAACGCGUCUCCCUCCUGAGGAGAAAAUUGCGGGUUCGAGUCCCGUACGGAACG [U8C A36G G44A C46U] gave a yeast fitness of 0.674.
GUUCCGUUGGCGUAAUCGUAACGGGUCACUCUCCUAAGGAGAAGACUGCGGGUUCGAGUCCCGUUCGGCACG [G17C C24G U28A C30U A65U A69C] showed a yeast fitness of 0.571.
For GUACCGUUGGCGUAAUGGUAACGCGUCUCCCUCUUAAGGAGAGGACUGAGGAUUCGAGUCCCGUACGGAACG [U3A C34U A43G C49A G52A], the yeast fitness was ≤ 0.5.
In the case of GUUCCGUUGGCGUAAUGGUAAGGCGUCUCCCUCAUAAGGAGAAGACUGCGGGUUCCAGUCCCGUACGGAACG [C22G C34A G56C], the yeast fitness is reported as ≤ 0.5.
For GUUCCGUUGGCGUAAUGGUAACGAGUCUGCCUCCGCAGGAGAAGACUGCGGGUUCGAGUCCCGUACGGAACG [C24A C29G U35G A36C], the yeast fitness was ≤ 0.5.
With GUUCCGUUGGCGUAAUGAUAACGCGUCUCCCUCUCAAGGAGAAGACUGCGGGUUCGAGUCCCGUACGGAACG [G18A C34U U35C] the yeast fitness was ≤ 0.5.
In the case of GUUCCGUUGGCGUAAUGGUAAGGCGUCUGCCUCCUAAGGAGGAGAUUGCGGGUUCGAGUCCCGUACGGAUCG [C22G C29G A42G C46U A70U], the yeast fitness is reported as ≤ 0.5.
With GUUCCGUUGGCGUAAUGGUAGCGCGUCUCCCUCCUAAGGAGAAGACUCCGGGUUCGAGUCGAGUAUGGAACG [A21G G48C C61G C62A C66U] the yeast fitness was ≤ 0.5.
For GUUCCGUUGGCGUAUUGGUAACGCGUAUCCCUCCUAAGGAGAAGACUGCGGGUUCGAGUCGCGUACGGAACG [A15U C27A C61G], the yeast fitness was ≤ 0.5.
In the case of GUUCCGUUGGCGUAAUGGUAGCACGUCUCCCUCCUAAGGAGAAGACUGCGGGUUCGUGUCGCGUACGGAACG [A21G G23A A57U C61G], the yeast fitness is reported as 0.623.
